Shown are actives, neighbours in structure and some others; about 3.5% of the full set was active somewhere.
TCR CD3 inh: inhibitors of human TCR-CD3 interaction, primary screen, biochemical, fluorescence, TAMRA-labeled TCR probe; T-cell receptor (TCR); inhibition, % at 9.4 µM; 0.37% of 360,000 active; AID 651800, 2012; in the data active means inhibition above about 19%;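 further: recombinant mutant TCR 2C K166C tagged with TAMRA read by polarization; 0% = receptor in buffer alone and 100% = receptor with positive control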
rCAG RNA binder: binders of r(CAG) RNA repeats, primary screen, biochemical, fluorescence; inhibition, % at 3 µM; r(CAG) RNA repeat, TO-PRO-1 dye displacement fluorescence; 1.3% of 370,000 active; AID 651821, 2012;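 active means inhibition above the plate cutoff, the mean of all test compounds on that plate plus 3 SD, cut at about 35% in these data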;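 further: 0% = DMSO alone and 100% = 100 µM mitoxantrone as full dye displacement; higher means more dye released from RNA so lower well fluorescence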
ABHD4 inh: ABHD4 inhibitors, primary screen, biochemical, fluorescence polarization, mouse. purified mABHD4, FP-Rh probe fluorescence polarization. inhibition, % at 8.92 µM. 0.54% of 370,000 active. AID 720543, 2013;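 active means inhibition exceeding the mean over every tested compound plus 3 SD, cut at about 30% in these data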;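 further: 0% = plate median of compound wells and 100% = S159A mutant with DMSO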
Target sequence (Q8VD66 whole entry, looked up): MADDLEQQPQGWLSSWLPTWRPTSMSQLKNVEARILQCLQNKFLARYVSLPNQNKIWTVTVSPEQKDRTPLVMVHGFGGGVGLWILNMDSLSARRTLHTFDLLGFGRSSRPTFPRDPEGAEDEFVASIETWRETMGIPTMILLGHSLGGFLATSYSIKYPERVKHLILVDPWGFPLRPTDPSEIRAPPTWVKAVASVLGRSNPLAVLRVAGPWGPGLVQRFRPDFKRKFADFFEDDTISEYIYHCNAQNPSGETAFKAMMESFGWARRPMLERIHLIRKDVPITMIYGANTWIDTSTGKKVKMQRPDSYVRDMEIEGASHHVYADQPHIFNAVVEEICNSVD
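Assay system: wild-type mouse ABHD4 protein; compound: single nominal dose of 8.92 µM, 0.89% DMSO final; schedule: 45 min + 60 min at 25 °C; measured by: FP readout, ex 525 nm / em 598 nm; evaluation: % inhibition of FP-Rh probe binding versus controls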
SIAE primary: human SIAE inhibitors, primary screen, biochemical, fluorescence polarization, FP-Rh probe, 1536-well HTS; Sialate O-acetylesterase (Homo sapiens), Q9HAT2; SIAE FP-Rh probe binding; inhibition, % at 9.66 µM; 0.69% of 370,000 active; AID 1053197, 2014;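 active means inhibition above a cutoff: mean of compounds within the control limits plus 3 SD of those, cut at about 17% in these data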;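 further: 0% = plate median of compound wells and 100% = probe without SIAE protein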
PRMT1 FP inh: PRMT1 methyltransferase inhibitors, primary screen, biochemical, fluorescence polarization; Protein arginine N-methyltransferase 1 (Homo sapiens), Q99873; recombinant PRMT1, activity-based probe fluorescence polarization; inhibition, % at 2.79 µM; 1.3% of 370,000 active;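 active means inhibition above about 21% made by adding two undisclosed values, limit read from the data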
Target sequence (Q99873 whole entry, looked up): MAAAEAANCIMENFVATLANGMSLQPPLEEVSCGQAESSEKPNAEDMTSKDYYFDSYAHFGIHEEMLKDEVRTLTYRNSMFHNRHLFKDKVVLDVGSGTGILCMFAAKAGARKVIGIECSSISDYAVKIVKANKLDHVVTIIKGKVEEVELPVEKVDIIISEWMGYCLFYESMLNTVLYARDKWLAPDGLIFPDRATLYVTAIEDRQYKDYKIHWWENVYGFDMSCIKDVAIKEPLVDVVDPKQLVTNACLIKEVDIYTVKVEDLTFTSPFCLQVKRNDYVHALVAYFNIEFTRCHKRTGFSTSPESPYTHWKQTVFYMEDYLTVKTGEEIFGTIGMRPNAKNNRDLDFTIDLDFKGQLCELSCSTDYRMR
HTRA1 inh: HTRA1 serine protease inhibitors, primary screen, biochemical, fluorescence polarization, HTS; Q92743; recombinant HTRA1, FP-rhodamine activity-based probe; inhibition, % at 5.96 µM; 0.5% of 340,000 active; in the data active means inhibition above about 36%;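 further: 0% = enzyme with DMSO and 100% = wells lacking enzyme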
rCAG bind conf: small molecules binding CAG repeat RNA – biochemical, fluorescence, confirmation. inhibition, % at 3 µM. r(CAG) RNA repeat, TO-PRO-1 dye displacement fluorescence. shares compounds with rCAG RNA binder. 70% of 4,300 active. AID 652065, 2013;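 active means inhibition above a per-plate cutoff, the mean inhibition of sample wells plus 3 SD, cut at about 35% in these data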;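 further: loss of TO-PRO-1 fluorescence as compound displaces dye from 1x1 AA loop RNA; 0% = DMSO only wells and 100% = 100 µM mitoxantrone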
dCAG dye counter: displacement of TO-PRO-1 from CAG DNA duplex, counter-screen for rCAG RNA repeat binder project, biochemical, fluorescence, TO-PRO-1 dye, d(CAG) DNA oligo; 94% of 4,300 active; d(CAG) DNA oligo TO-PRO-1 dye displacement; shares compounds with rCAG RNA binder; inhibition, % at 3 µM;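 active means inhibition above its plate's cutoff, the mean test-well inhibition plus 3 SD, cut at about 4.8% in these data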;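 further: 0% = DNA dye mix with DMSO and 100% = 100 µM mitoxantrone; hits displace the dye from DNA and so lower well fluorescence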
DNA CAG DR: inhibitors of DNA CAG/GTC TO-PRO-1 complex, dose response, counter-screen for rCAG RNA repeat binder project, biochemical, fluorescence, TO-PRO-1 dye | AID 686960, 2013 | 20% of 250 active | shares compounds with rCAG RNA binder | IC50, µM | DNA CAG/GTC duplex TO-PRO-1 dye displacement fluorescence; in the data active means IC50 below about 10 µM
* = called active by the depositor; i = inactive; . = not tested or not shown.

SMILES | TCR CD3 inh | rCAG RNA binder | ABHD4 inh | SIAE primary | PRMT1 FP inh | HTRA1 inh | rCAG bind conf | dCAG dye counter | others
Cc1ccc(-n2c(SCc3cccc(F)c3)nc3sc4c(c3c2=O)CCCC4)cc1 | . | 5.5 | 5.9 | 7.6 | -7.0 | . | . | .
CC1CCc2c(sc3nc(CN4CCOCC4)nc(NS(=O)(=O)c4cccc([N+](=O)[O-])c4)c23)C1 (stereo unspecified) | -3.1 | 62.1* | -1.3 | -7.9 | 3.2 | 0.0 | 70.8* | 27.7* | DNA CAG DR=i
COC(=O)C1CN(Cc2cn(Cc3ccc(F)cc3)nn2)CCS(=O)(=O)N1Cc1ccc(C)cc1 (stereo unspecified) | . | 2.1 | 2.7 | 1.8 | -1.5 | . | . | .
CCC(C)(C)n1nnnc1CN(Cc1ccco1)Cc1cc2cc3c(cc2[nH]c1=O)OCO3 | . | . | . | . | . | -0.6 | . | .
CCCCn1cnc2cc(NCc3cccc(OC)c3O)ccc21 | 2.0 | 2.4 | 14.5 | 1.0 | -0.5 | 12.1 | . | .
Cc1cccc(C)c1NC(=O)C1CCN(c2ncccn2)CC1 | . | 1.0 | 1.9 | 2.7 | 3.0 | . | . | .
O=C(CN1c2ccccc2Sc2ccccc21)NNC(=S)Nc1ccc(Cl)cc1Cl | 6.7 | 64.2* | 19.4 | 0.8 | -3.9 | 15.1 | 60.0* | 34.2*
Cc1ccc(CNC(=O)c2cn(C3CCCCC3)c(=O)c3c2c2ccccc2n3C)o1 | 4.5 | 3.9 | -6.3 | 1.2 | -0.8 | -20.1 | . | .
O=C(COc1ccccc1F)Nc1cc(S(=O)(=O)Nc2cccc(Cl)c2)ccc1O | -2.6 | 63.8* | -13.4 | -8.6 | 7.4 | -21.5 | 55.6* | 21.8*
COc1ccc(-n2c(COc3ccccc3)nnc2SCC(=O)Nc2ccc3c(c2)OCCO3)cc1 | . | 2.9 | -7.3 | -1.3 | -0.2 | . | . | .
O=C(Nc1cc(Cl)ccc1O)c1cc(-c2ccco2)on1 | 0.9 | 45.6* | -34.5 | -14.7 | 14.8 | -9.9 | 17.8 | 11.9*
CCCCn1c(O)c(/C=C/C=C/C=Nc2ccccc2)sc1=S | -13.0 | 40.0* | 4.0 | -2.9 | 12.2 | -5.6 | 32.5 | 18.0*
CN(C)c1ccc(/C=C2\SC(=S)N(Nc3ncc(C(F)(F)F)cc3Cl)C2=O)cc1 | -20.5 | -23.1 | -41.6 | -29.0 | -20.1 | -20.4 | . | .
N#Cc1cccc(NC(=O)OC2CC3CC2[C@H]2CCCCN2C3)c1 (stereo partly specified) | . | 5.6 | 1.1 | -0.8 | -4.0 | . | . | .
CCOC(=O)C1=C(C)N=c2s/c(=C3/C(=O)Nc4ccccc43)c(=O)n2C1c1ccc(C)cc1 (stereo unspecified) | 8.3 | 42.6* | -12.7 | -31.4 | 22.9* | -11.4 | 53.4* | 22.4* | DNA CAG DR=i
CCOC(=O)[C@@]12CCCC3=C1N(CCC3)C(=O)[C@H]2CC(=O)NCCCOC | . | -0.8 | 0.8 | 7.7 | 0.7 | . | . | .
O=C(CSc1nnc(-c2cccnc2)n1C1CCCCC1)N1CCCC1 | . | 6.2 | 6.3 | -4.4 | 4.0 | . | . | .
O=C1CS(=O)(=O)N(Cc2ccccc2F)c2ccc(Br)cc21 | -1.5 | 44.2* | -62.8 | -13.1 | 2.3 | -83.7 | 29.4 | 13.3*
Cc1ccc(C(=O)Nc2ccc(C)c(S(=O)(=O)Nc3ccccc3Cl)c2)s1 | 3.5 | 35.7* | -77.3 | -27.8 | -0.1 | -56.0 | 46.2* | 15.8*
O=C(NCc1cccs1)C1CCCN(S(=O)(=O)c2ccccc2)C1 (stereo unspecified) | . | 3.6 | 2.7 | 1.1 | 1.7 | . | . | .
CC(C)C1N=C(NC(=O)OCc2ccccc2)NC1=O (stereo not drawn) (tested in a mixture with another compound) | . | 4.1 | -6.7 | 0.4 | 7.7 | . | . | .
O=C(O)Cn1cc(/C=C2/NC(=O)N(c3ccc(Cl)cc3)C2=O)c2ccccc21 | -4.4 | 60.5* | 4.2 | 0.8 | 2.0 | -11.4 | 62.0* | 20.9*
O=Cc1ccc(/C=C2\c3ccccc3C(=O)N2c2ccccc2)o1 | -3.8 | 41.4* | 41.1* | 9.6 | 17.6 | . | 22.6 | 15.2*
Cc1cnc(C(=O)OCC(=O)Nc2oc(-c3ccccc3)c(-c3ccccc3)c2C#N)cn1 | 2.0 | 46.1* | -13.7 | 0.6 | 1.7 | 6.6 | 51.3* | 14.1*
NNC(=O)c1cc(NS(=O)(=O)c2cccs2)cc(NS(=O)(=O)c2cccs2)c1 | 9.6 | 41.9* | -31.3 | -43.1 | 1.4 | -1.7 | 8.7 | 4.7*
SMILES | TCR CD3 inh | rCAG RNA binder | ABHD4 inh | SIAE primary | PRMT1 FP inh | HTRA1 inh | rCAG bind conf | dCAG dye counter | others
Cc1cc(Br)cn2c(Cc3ccccc3C(F)(F)F)c(-c3ccc(F)cc3)nc12 | -8.2 | 55.3* | -25.3 | -8.9 | 1.6 | . | 43.1* | 10.6* | DNA CAG DR=>29.9
CC(=O)c1ccc(OCc2nnn(CC(=O)NS(=O)(=O)Cc3ccccc3)c2-c2ccccc2)cc1 | 7.3 | 55.8* | 0.5 | 3.1 | 0.3 | . | 77.8* | 41.0*
CC(C)[C@H](NC(=O)c1ccccc1Cl)C(=O)Nc1ccc(S(=O)(=O)Nc2nccs2)cc1 | 2.1 | 31.9 | -1.4 | 3.6 | 1.7 | 0.0 | . | .
COCCCNCC(=O)Nc1ccc(OC(F)(F)F)cc1 | -5.9 | -0.3 | 7.5 | 2.1 | 0.1 | 7.6 | . | .
CCCCCc1c2c(cc(O)c1C(=O)O)OC(=O)c1cc(C(=O)CCCC)c(OC)cc1O2 | 2.7 | 87.0* | -99.8 | -35.5 | 0.7 | -29.4 | 88.2* | 61.4*
O=C1CC(Sc2ncccn2)C(=O)N1c1ccccc1 (stereo unspecified) | 5.8 | 1.0 | -4.0 | 0.6 | 11.6 | -4.4 | . | .
Cc1cc(C)cc(NC(=S)N(Cc2ccc(Br)cc2)Cc2ccc(C(=O)O)cc2)c1 | 3.1 | 65.0* | -1.2 | -3.0 | -1.1 | -38.7 | 68.0* | 27.4*
O=C(Cc1csc(NC(=O)Nc2cccc(Cl)c2)n1)NCc1ccccn1 | -8.5 | 38.6* | -12.7 | -2.8 | 0.4 | -22.8 | 15.3 | 14.4*

Screening data as filed in PubChem.
